High-throughput results as filed in PubChem.
E-sel inducer: induces E-selectin expression in human endothelial cells | P16581 | HUVEC E-selectin immunofluorescence imaging; normalized: neutral wells 0, TNF-alpha wells 100 | activation, % at 7.58 µM | actives 0.37% (n = 260,000) | AID 686992;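 active = mean E-selectin-positive cell signal at least 10% of the positive control, reached in at least 60% of replicates, without over 20% cell loss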
Target sequence (P16581 whole entry, looked up): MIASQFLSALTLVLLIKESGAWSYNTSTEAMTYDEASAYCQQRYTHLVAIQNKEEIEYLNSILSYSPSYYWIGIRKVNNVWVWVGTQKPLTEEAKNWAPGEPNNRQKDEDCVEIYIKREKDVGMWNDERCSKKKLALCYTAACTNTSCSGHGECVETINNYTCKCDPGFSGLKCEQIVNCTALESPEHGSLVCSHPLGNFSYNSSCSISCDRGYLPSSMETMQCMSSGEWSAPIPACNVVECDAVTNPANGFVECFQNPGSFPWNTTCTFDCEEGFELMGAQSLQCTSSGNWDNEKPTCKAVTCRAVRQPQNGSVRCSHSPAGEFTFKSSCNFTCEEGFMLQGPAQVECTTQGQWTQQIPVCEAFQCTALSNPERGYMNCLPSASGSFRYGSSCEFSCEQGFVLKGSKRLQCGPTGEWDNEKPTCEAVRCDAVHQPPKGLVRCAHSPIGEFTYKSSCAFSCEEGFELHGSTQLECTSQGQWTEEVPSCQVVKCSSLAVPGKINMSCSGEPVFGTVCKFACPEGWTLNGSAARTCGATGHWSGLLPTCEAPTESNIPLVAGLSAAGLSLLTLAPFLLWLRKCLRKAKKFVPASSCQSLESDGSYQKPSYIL
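System: HUVEC / Compound: single concentration / Signal: immunofluorescence imaging / Read-out: percent E-selectin-positive cells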
Xi reactivation: activators of X-chromosome reactivation in mouse fibroblasts; XiGFP mouse fibroblasts, % GFP-positive cells imaging, 3 d; cells co-treated with 5-aza-dC sensitizer; scaled so ellipticine positive control = 100%; activation, % at 7.58 µM; AID 743238; actives 0.055% (n = 360,000);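 active = mean normalized replicate activation at least 10% and every replicate at or above 10%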;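 also: 0% = median of on-plate neutral control wells and 100% = ellipticine 6 µM median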
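Assay system: SV40-immortalized XiGFP fibroblast cells, line 68-5-11; buffer or medium: DMEM plus 5-aza-dC sensitizer; compound: one concentration, pinned; timing: compounds 3 days, fix/stain 15 min at room temperature; benchmarks: positive control ellipticine, 6 µM final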
Active calls of the source: *; nt = not tested or not shown. Shown is part of a subset that was picked to be rich in hits.

SMILES | E-sel inducer | Xi reactivation
CCC(=O)N1[C@@H](CO)[C@H](c2ccc(-c3ccc(C#N)cc3)cc2)C12CN(C(C)=O)C2 | 2 | 0
CC(=O)NC1C(=O)N(CCN2CCOCC2)c2ccc(F)cc21 (centres undefined) | 53* | 0
C[C@H](O)C#Cc1cnc2c(c1)C(=O)N([C@H](C)CO)C[C@H](C)[C@@H](CN(C)C(=O)Cc1ccccn1)O2 | 0 | -1
CCN1CCc2c(sc(NC(=O)Nc3ccc(Cl)c(Cl)c3)c2C(N)=O)C1 | nt | 105*
CCN(C)c1cc2c(c3c1ccn3C)C1CCC2C1 (centres undefined) | 0 | 0
C[C@H](CO)N1C[C@H](C)[C@@H](CN(C)Cc2ccc(C(=O)Nc3ccccc3N)cc2)Oc2c(NS(=O)(=O)c3cccs3)cccc2C1=O | 3 | 0
COc1ccc2c3c(n(C)c2c1)[C@@H](CO)NCC31CCN(Cc2ccccc2Cl)CC1 | 0 | 0
C[C@H]1CN([C@@H](C)CO)C(=O)c2ccccc2-c2ccccc2CO[C@@H]1CN(C)S(=O)(=O)c1ccc(C#N)cc1 | 0 | 0
C[C@@H]1CN([C@H](C)CO)C(=O)Cc2cc(NC(=O)C3CC3)ccc2O[C@@H]1CN(C)Cc1ccc2c(c1)OCO2 | 29* | 0
Cc1noc(C)c1NC(=O)Nc1ccc2c(c1)C(=O)N([C@H](C)CO)C[C@@H](C)[C@H](CN(C)S(=O)(=O)c1ccc(F)cc1)OCCCC[C@H](C)O2 | 0 | 0
NC(=O)c1c(NC(=O)c2ccccc2)sc2c1CCN(Cc1ccccc1)C2 | nt | 44*
COc1ccc2c3c([nH]c2c1)[C@H](CO)N(S(C)(=O)=O)CC31CCN(Cc2cccc(F)c2)CC1 | 0 | 1
Cc1ccc(S(=O)(=O)Nc2ccc3c(c2)CC(=O)N([C@@H](C)CO)C[C@@H](C)[C@H](CN(C)C(=O)Nc2ccc(C(F)(F)F)cc2)O3)cc1 | 0 | -1
C[C@@H]1CCCCO[C@@H](CN(C)Cc2ccc3c(c2)OCO3)[C@@H](C)CN([C@@H](C)CO)C(=O)c2cc(NC(=O)Nc3ccc(F)cc3)ccc2O1 | 0 | -1
C/C=C/c1ccc([C@@H]2[C@H](CO)N(C(=O)CC)C23CN(S(C)(=O)=O)C3)cc1 | 0 | 0
CC(=O)Nc1ccc(Nc2c3c4c(cccc4n(C)c2=O)C(=O)c2ccccc2-3)cc1 | nt | 0
CCC(OC(=O)c1nsc(Cl)c1Cl)C(=O)NCc1ccco1 (centres undefined) | -1 | nt
COc1cc(NC(=O)C/C(C)=N/NC(=O)C2CCCCC2)c(OC)cc1Cl | 56* | 0
CCN(CC)C1=CC2=CC(=C(C#N)C#N)CCC2CC1 (centres undefined) | nt | 82*
O=c1[nH]c(=O)n(C2C[C@H](O)[C@@H](CO)O2)cc1C(F)(F)F (some centres undefined) | 1 | 0
C/C=C/c1ccc([C@@H]2[C@@H](CO)N3C(=O)CN(Cc4ccc(C)cc4)C[C@H]23)cc1 | 1 | 1
C[C@@H]1CN([C@H](C)CO)C(=O)c2cccc(N(C)C)c2O[C@H]1CN(C)S(=O)(=O)c1ccc(Cl)cc1 | nt | -1
CCCN(C)C[C@@H]1Oc2cc(C#CCC(C)C)ccc2S(=O)(=O)N([C@H](C)CO)C[C@@H]1C | 1 | 0
O=C(C[C@H]1CC[C@@H]2[C@H](COC[C@@H](O)CN2Cc2ccncc2)O1)NCC1CC1 | 0 | 0
CN(C)c1ccc(C=C2C=C(c3ccccc3)OC2=O)cc1 | 0 | 0
SMILES | E-sel inducer | Xi reactivation
CCOC(=O)c1ccc(NC(=S)NN2CCN(C)CC2)cc1 | 3 | 0
Cc1noc(C)c1NC(=O)N(C)C[C@H]1Oc2ccc(NS(=O)(=O)c3cn(C)cn3)cc2C(=O)N([C@@H](C)CO)C[C@@H]1C | -2 | 0
C[C@@H]1CCCCO[C@H](CN(C)C(=O)Cc2ccccc2)[C@@H](C)CN([C@H](C)CO)C(=O)c2cc(NC(=O)c3ccccc3)ccc2O1 | nt | 0
C[C@H]1CN([C@@H](C)CO)C(=O)Cc2cc(NS(C)(=O)=O)ccc2O[C@@H]1CN(C)Cc1ccncc1 | 449* | 0
COc1ccccc1OCC(=O)Nc1ccc(S(=O)(=O)N2CCN(C)CC2)cc1 | 333* | 0
Cc1ccc(C(=O)Cn2cncn2)cc1 | nt | 16*
O=C(N[C@H]1CC[C@@H](CCn2cc(C3(O)CCCC3)nn2)O[C@@H]1CO)C1CCOCC1 | 0 | 0
C[C@H](CO)N1C[C@H](C)[C@H](CN(C)Cc2ccc(C(=O)O)cc2)Oc2ccc(NC(=O)Nc3ccc(F)cc3)cc2CC1=O | -6 | 0
CN(C)c1ccc(/C=C2\SC(=O)N(CC(O)Cn3c4ccccc4c4ccccc43)C2=O)cc1 (centres undefined) | nt | 0
O=C(C1CCCCC1)N1CC[C@@H]2[C@H]1c1cc(C#Cc3ccc(F)cc3)ccc1N[C@@H]2CO | 0 | 0
Cc1noc(C)c1S(=O)(=O)N(C)C[C@H]1Oc2ccc(NS(C)(=O)=O)cc2CC(=O)N([C@@H](C)CO)C[C@H]1C | 28* | 0
CO[C@H]1CN(C)C(=O)c2ccc(NC(C)=O)cc2OC[C@@H](C)N(C(=O)c2ccc(F)cc2)C[C@@H]1C | 0 | 0
O=C1CC(N2CCN(c3ccccc3)CC2)C(=O)N1c1cccc(Br)c1 (centres undefined) | nt | 0
O=C(C1CCC1)N1CC[C@@H]2[C@H](CO)Nc3ccc(C#Cc4cccc(F)c4)cc3[C@@H]21 | 31* | 0
O=C(Nc1cccc(C(F)(F)F)c1)c1cc[n+]([O-])cc1 | 27* | 0
COc1ccccc1CSc1nc2c(c(=O)n(C)c(=O)n2C)n1C | 48* | 0
C[C@@H]1CN([C@@H](C)CO)C(=O)c2cc(NC(=O)CCCCCC(=O)Nc3ccccc3N)ccc2O[C@H]1CN(C)C(=O)Nc1ccc2c(c1)OCO2 | 105* | 0
COCCCN1CC(=O)N2C(c3ccc(OC)c(OC)c3)c3[nH]c4ccccc4c3C[C@H]2C1=O (some centres undefined) | nt | 0
C[C@H]1CCCCO[C@H](CN(C)C(=O)Nc2ccc3c(c2)OCO3)[C@@H](C)CN([C@@H](C)CO)C(=O)c2cc(NC(=O)CCCN(C)C)ccc2O1 | 0 | 0
Oc1c(Cl)cc(Cl)cc1/C=N/Nc1ncc(Br)cn1 | 13 | 0
COc1cc(N(C)C)ccc1C=c1c2ccccc2n2c1cc(-c1ccccc1)[n+]2C | 160* | 1
C[C@@H]1CN([C@H](C)CO)C(=O)Cc2cc(NC(=O)Cc3cn(C)c4ccccc34)ccc2O[C@H]1CN(C)Cc1ccc(C(F)(F)F)cc1 | 152* | 0
